# Measurements taken from ChEMBL document CHEMBL1772980, “Synthesis and evaluation of new furanyl and thiophenyl azoles as antileishmanial agents” (Eur J Med Chem, 2011).
# The source made the active and inactive calls. The calls are words filed in the database; no cut-off is given here.
# Columns and labels:
# [1] = tested on: Leishmania donovani; experiment: Antipromastigote activity against Leishmania donovani MHOM/IN/80/Dd8 promastigotes assessed as luciferase activity of viable cells at 20 uM after 72 hrs by luminometry; assay type: functional; conditions: MHOM/IN/80/Dd8, 72 h
# Method in brief: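 Late-log luciferase-transfected promastigotes were seeded at 5 × 10⁵ per well in medium 199 with parallel DMSO dilutions as controls. After incubation, a suspension aliquot was mixed 1:1 with Steady Glo reagent and luminescence read as RLU. Percentage inhibition = (N − n) × 100/N, where N is mean control RLU and n is mean treated RLU.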
# [2] = tested on: Leishmania donovani; experiment: Antiamastigote activity against Leishmania donovani MHOM/IN/80/Dd8 amastigotes infected in mouse macrophage at 40 uM after 72 hrs by luciferase reporter gene assay; assay type: functional, organism-based
# [3] = tested on: Leishmania donovani; experiment: Antiamastigote activity against Leishmania donovani MHOM/IN/80/Dd8 amastigotes infected in mouse macrophage after 72 hrs by luciferase reporter gene assay; assay type: functional, organism-based; conditions: MHOM/IN/80/Dd8, 72 h
# Method in brief: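 Mouse J-774A.1 macrophages were seeded at 4 × 10⁴ cells/well in RPMI-1640 with 10% foetal calf serum, 37 °C, CO₂, for 24 h. They were then infected with stationary-phase luciferase-expressing promastigotes at 4 × 10⁵/well. Compounds were added in dilutions starting from 40 and incubated 72 h at 37 °C. Medium was replaced by PBS plus Steady Glo, luminescence read as RLU, and IC50 fitted by four-parameter Hill regression.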
# [4] = Cytotoxicity against mouse J774A1 cells assessed as cell viability after 72 hrs by MTT assay; assay type: cell-based, J774.A1
# [5] = Selectivity index, ratio of CC50 for mouse J774A.1 cells to IC50 for Leishmania donovani MHOM/IN/80/Dd8 amastigotes; assay type: functional
Structure (SMILES),inhibition at 20 µM [1] [%],inhibition [2],IC50 [3] [µM],CC50 at 72 h [4] [µM],Selectivity Index [5]
Clc1ccc(COC(CCn2cncn2)c2ccco2)c(Cl)c1 (centres undefined),97.8,inactive,,,
Clc1ccc(COC(CCn2ccnc2)c2cccs2)c(Cl)c1 (centres undefined),87.8,,5.26,29.7,5.65
Clc1ccc(Cl)c(COC(CCn2cncn2)c2ccco2)c1 (centres undefined),94.5,,9.39,28.9,3.08
Clc1ccc(Cl)c(COC(CCn2ccnc2)c2cccs2)c1 (centres undefined),85.9,,6.75,18,2.66
Clc1cccc(COC(CCn2cncn2)c2ccco2)c1 (centres undefined),97.5,,7.36,18.6,3.17
Clc1ccc(COC(CCn2ccnc2)c2ccco2)c(Cl)c1 (centres undefined),91.8,,5.15,56.2,10.9
Clc1cccc(COC(CCn2cncn2)c2cccs2)c1 (centres undefined),80.6,,8.04,15.6,1.93
CCCCCCCCCCCCCCCCOP(=O)([O-])OCC[N+](C)(C)C [MILTEFOSINE],99.9,,13.4,3.23,0.24
Fc1ccc(COC(CCn2cncn2)c2cccs2)c(F)c1 (centres undefined),92,inactive,,,
Clc1ccc(Cl)c(COC(CCn2cncn2)c2cccs2)c1 (centres undefined),97.3,inactive,,,
Clc1ccc(Cl)c(COC(CCn2ccnc2)c2ccco2)c1 (centres undefined),96,,4.03,37.6,7.15
Clc1cccc(COC(CCn2ccnc2)c2ccco2)c1 (centres undefined),100,,3.04,60.2,19.8
Clc1ccc(COC(Cn2ccnc2)c2ccc(Cl)cc2Cl)c(Cl)c1 (centres undefined) [MICONAZOLE],100,,6,9.93,1.66
Clc1cccc(COC(CCn2ccnc2)c2cccs2)c1 (centres undefined),100,,5.14,46,8.93
Fc1ccc(F)c(COC(CCn2cncn2)c2cccs2)c1 (centres undefined),94.8,inactive,,,
Fc1ccc(COC(CCn2ccnc2)c2ccco2)c(F)c1 (centres undefined),95.5,,4.2,28.8,6.86
Fc1ccc(COC(CCn2ccnc2)c2cccs2)c(F)c1 (centres undefined),90.6,,7.81,34.4,4.4
Fc1ccc(COC(CCn2cncn2)c2ccco2)c(F)c1 (centres undefined),90.5,inactive,,,
Fc1ccc(F)c(COC(CCn2cncn2)c2ccco2)c1 (centres undefined),98.5,inactive,,,
Clc1ccc(COC(CCn2cncn2)c2cccs2)c(Cl)c1 (centres undefined),97.1,inactive,,,
Fc1ccc(F)c(COC(CCn2ccnc2)c2ccco2)c1 (centres undefined),99,,5.35,30.9,5.77
Fc1ccc(F)c(COC(CCn2ccnc2)c2cccs2)c1 (centres undefined),86.8,,7.35,15.1,2.05
